Data from ChEMBL document CHEMBL4219175, “Synthesis and biological evaluation of aminothiazoles against Histoplasma capsulatum and Cryptococcus neoformans” (Bioorg Med Chem, 2018).
Values after ≈ are worked out from the molar mass of the structure shown.

How the values were obtained:
Histoplasma capsulatum [1] = test: Antifungal activity against Histoplasma capsulatum G217B ATCC 26032 at pH 7 measured over 5 days; format: functional, organism-based; conditions: G217B ATCC 26032, 120 h
Summary of the method: (§1)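 Yeasts pre-grown in HMM (37 °C, 5% CO2) to exponential phase, counted by hemacytometer, diluted into RPMI buffered with 25 mM HEPES (pH 7.0) or 25 mM MOPS (pH 5.0) at 5 x 10^5 per well; two-fold dilutions 40 to 0.078 µM, 37 °C, agitated twice daily. A595 read over 5 days, normalized to DMSO controls; 4-day data fitted by 4-parameter regression for IC50; MIC = ≤10% growth.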

Cryptococcus neoformans [2] = test: Antifungal activity against wild type fluconazole-sensitive Cryptococcus neoformans serotype A H99 at pH 7 measured over 4 days; format: functional, organism-based; conditions: var grubii H99 , 96 h
Summary of the method: (§2)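 YPD-grown exponential-phase yeasts, hemacytometer-counted, diluted into RPMI buffered to pH 7.0 with 25 mM HEPES (or pH 5.0 with […] for pH comparison) at 2 x 10^3 per well; two-fold series 40 to 0.078 µM, 37 °C, agitated twice daily. A595 followed over 4 days versus DMSO controls; day-3 turbidity fitted by 4-parameter regression for IC50; MIC = growth ≤10% of untreated.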

P388D1 = test: Cytotoxicity against mouse P388D1 cells assessed as reduction in cell viability after 72 hrs by resazurin-based fluorescence assay; conditions: P388D1, 72 h
Summary of the method: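 P388D1 cells in Ham's F-12 + 10% FBS + 2 mM L-glutamine seeded at 5 x 10^3 per well, adhered overnight, exposed to compounds 80 to 0.3 µM for 72 h. Viability read as resorufin fluorescence (530/590 nm) after 0.1 mM resazurin, pre-saturation time points, versus untreated cells; three biological replicates; IC50 by non-linear regression.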

[3] = Therapeutic index, ratio of IC50 for mouse P388D1 cells to IC50 for Histoplasma capsulatum G217B ATCC 26032; format: toxicity; conditions: read-out: Ratio IC50
Summary of the method: (§3)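 Ratio of P388D1 IC50 (72 h resazurin viability, 80 to 0.3 µM) to yeast IC50 from RPMI/HEPES pH 7.0 broth dilution with A595 turbidity and 4-parameter regression.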

[4] = Therapeutic index, ratio of IC50 for mouse P388D1 cells to IC50 for wild type Cryptococcus neoformans serotype A H99; format: toxicity; conditions: read-out: Ratio IC50; summary of the method: as §3
[5] = Aqueous solubility of the compound at pH 5; format: physicochemical; conditions: aqueous medium
[6] = Aqueous solubility of the compound at pH 7; format: physicochemical; conditions: aqueous medium
[7] = Ratio of aqueous solubility at pH 5 to aqueous solubility at pH 7; format: physicochemical; conditions: buffer
Histoplasma capsulatum [8] = test: Antifungal activity against Histoplasma capsulatum G217B ATCC 26032 at pH 5 measured over 5 days; format: functional, organism-based; conditions: G217B ATCC 26032, 120 h; summary of the method: as §1
Cryptococcus neoformans [9] = test: Antifungal activity against wild type fluconazole-sensitive Cryptococcus neoformans serotype A H99 at pH 5 measured over 4 days; format: functional, organism-based; conditions: var grubii H99 , 96 h; summary of the method: as §2
Cryptococcus neoformans [10] = test: Antifungal activity against wild-type fluconazole-sensitive Cryptococcus neoformans serotype D B3501 measured over 4 days; format: functional, organism-based; conditions: B3501, 96 h; summary of the method: as §2
Cryptococcus neoformans [11] = test: Antifungal activity against fluconazole-resistant Cryptococcus neoformans serotype A TES9 harboring erg11 mutant measured over 4 days; format: functional, organism-based; conditions: TES9, 96 h; summary of the method: as §2
Cryptococcus neoformans [12] = test: Antifungal activity against fluconazole-resistant Cryptococcus neoformans serotype A MRL862 harboring erg11 mutant measured over 4 days; format: functional, organism-based; conditions: MRL862, 96 h; summary of the method: as §2
Histoplasma capsulatum [13] = test: Antifungal activity against RFP expressing Histoplasma capsulatum infected in LacZ-expressing mouse P388D1 cells incubated for 6 days measured daily by fluorescence assay; format: functional, organism-based
Summary of the method: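 LacZ-expressing P388D1 macrophages (3x10^4 per well, adhered 3 h) infected with RFP Histoplasma yeasts at MOI 1:2 for 3 h, medium replaced with F-12 + 10% serum, overnight at 37 °C, then compound gradient added for 6 days. RFP fluorescence (530/590 nm) read daily; day-4 values relative to untreated infected cells fitted by non-linear regression; triplicate.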

Histoplasma capsulatum [14] = test: Fungistatic activity against Histoplasma capsulatum OSU76 after 2 to 24 hrs by colony forming assay; format: functional, organism-based
[15] = Therapeutic index, ratio of IC50 for mouse P388D1 cells to IC50 for Histoplasma capsulatum OSU76; format: toxicity; conditions: read-out: Ratio IC50
Cryptococcus neoformans [16] = test: Antifungal activity against Cryptococcus neoformans TDY271 after 72 hrs by microdilution assay; format: functional, organism-based; conditions: TDY271, 72 h

Row | Compound | IC50 (Histoplasma capsulatum [1]) [µM] | MIC90 (Histoplasma capsulatum [1]) [µM] | IC50 (Cryptococcus neoformans [2]) [µM] | MIC90 (Cryptococcus neoformans [2]) [µM] | IC50 (P388D1) [µM] | selectivity ratio [3] | selectivity ratio [4] | solubility [5] [µg/mL] | solubility [6] [µg/mL] | Ratio [7] | IC50 (Histoplasma capsulatum [8]) [µM] | MIC90 (Histoplasma capsulatum [8]) [µM] | IC50 (Cryptococcus neoformans [9]) [µM] | MIC90 (Cryptococcus neoformans [9]) [µM] | further results
1 | O=C(Nc1ncc(Cc2ccccn2)s1)C1CCCCC1 | 18.3 | 40 (≈ 12.1 µg/mL) | 7.17 | 20 (≈ 6.03 µg/mL) | > 40 | > 2 | > 6 | 480 (≈ 1590 µM) | 340 (≈ 1130 µM) | 1.4 | > 20 | > 40 | 15.6 | > 40 | –
2 | O=C(Nc1ncc(Cc2ccnc3ccccc23)s1)C1CCCCC1 | 3.05 | – | 3.24 | – | 13.9 | 5 | 5 | 130 (≈ 370 µM) | 70 (≈ 199 µM) | 1.9 | 16.8 | 40 (≈ 14.1 µg/mL) | 4.29 | 10 (≈ 3.51 µg/mL) | –
3 | O=C(Nc1ncc(Cc2cccc3ccccc23)s1)C1CCCCC1 | 0.48 | 1.25 (≈ 0.438 µg/mL) | 0.67 | 1.25 (≈ 0.438 µg/mL) | > 40 | > 83 | > 60 | 4 (≈ 11.4 µM) | 4 (≈ 11.4 µM) | 1 | 6.75 | 10 (≈ 3.5 µg/mL) | 3.04 | 5 (≈ 1.75 µg/mL) | IC50 (Cryptococcus neoformans [10]): 0.18 µM; MIC90 (Cryptococcus neoformans [10]): 0.63 µM (≈ 0.221 µg/mL); IC50 (Cryptococcus neoformans [11]): 0.2 µM; MIC90 (Cryptococcus neoformans [11]): 0.63 µM (≈ 0.221 µg/mL); IC50 (Cryptococcus neoformans [12]): 0.23 µM; MIC90 (Cryptococcus neoformans [12]): 0.63 µM (≈ 0.221 µg/mL); MIC (Histoplasma capsulatum [13]; 144 h): 2.5 µM (≈ 0.876 µg/mL); IC50 (Histoplasma capsulatum [13]; P388D1, 144 h): 1.26 µM; IC50 (Histoplasma capsulatum [14]): 0.87 µM; selectivity ratio [15]: 63; IC50 (Cryptococcus neoformans [16]): 1.25 µM
